Active and inactive are the calls of the source. The calls are words filed in the database; no cut-off is given here.
Assays:
PC-9 = assay: Induction of apoptosis in human PC9 cells harboring FASN expression and EGFR delE746-A750 mutant assessed as increase in late apoptotic cells at 5 uM after 72 hrs by Annexin-V FITC/PI staining-based flow cytometry; format: functional, cell-based
[1] = target: Fatty acid synthase (Homo sapiens) (UniProt P49327); assay: Inhibition of FASN in human NCI-H1703 cells expressing FASN assessed as disruption of AKT/FASN positive feedback loop by measuring decrease in AKT expression at 1 uM after 48 hrs by Western immunoblot based densitometric assay relative to control; format: cell-based
In short: (§1)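 PC-9 or H1703 cells were seeded at 8 × 10^5 per 100 mm dish and treated for 48 h at 1 or 5 µM (or 5, 50 and 100 µM). RIPA lysates were BCA-quantified and run on 8% SDS-PAGE, then transferred to PVDF. Blots were probed for FASN, AKT, phospho-AKT S473 and GAPDH and detected by ECL. Bands were quantified by densitometry and normalised to vehicle control.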

[2] = target: Fatty acid synthase (Homo sapiens) (UniProt P49327); assay: Inhibition of FASN in human PC9 cells harboring FASN expression and EGFR delE746-A750 mutant assessed as disruption of AKT/FASN positive feedback loop by measuring decrease in ratio of phosphoAKT/AKT expression at 2 uM after 48 hrs by Western immunoblot based densitometric assay relative to control; format: cell-based
In short: (§2)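 PC-9 (2 µM) or H1703 (1 µM) cells were treated with compound, with or without lipid concentrate (1% v/v per figure legend), for 48 h. Cells were lysed in RIPA buffer and lysates run on SDS-PAGE western blots for FASN, AKT, phospho-AKT S473 and GAPDH. Bands were quantified by densitometry and normalised to untreated control.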

[3] = target: Fatty acid synthase (Homo sapiens) (UniProt P49327); assay: Inhibition of FASN in human PC9 cells harboring FASN expression and EGFR delE746-A750 mutant assessed as disruption of AKT/FASN positive feedback loop by measuring decrease in FASN expression at 5 uM after 48 hrs by Western immunoblot based densitometric assay relative to control; format: cell-based; in short: as §1
[4] = target: Fatty acid synthase (Homo sapiens) (UniProt P49327); assay: Inhibition of FASN in human NCI-H1703 cells expressing FASN assessed as disruption of AKT/FASN positive feedback loop by measuring decrease in FASN expression after 48 hrs by Western immunoblot assay; format: cell-based; in short: as §1
[5] = Selectivity index, ratio of IC50 for human SAE cells lacking FASN expression to IC50 for human PC9 cells harboring FASN expression and EGFR delE746-A750 mutant
In short: (§3)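 Index is the SAEC IC50 divided by the IC50 in the FASN-expressing NSCLC line. IC50s came from MTS viability after 72 h exposure at 37 °C, 5% CO2, DMSO 0.1% v/v. Absorbance was read at 490 nm after 2 h. The fit was % viability against log concentration, with 4 technical repeats and 3 independent experiments. NSCLC lines were grown in RPMI/10% FBS; SAEC in BEGM.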

[6] = target: Fatty acid synthase (Homo sapiens) (UniProt P49327); assay: Inhibition of FASN in human PC9 cells harboring FASN expression and EGFR delE746-A750 mutant assessed as disruption of AKT/FASN positive feedback loop by measuring decrease in FASN expression at 1 uM after 48 hrs by Western immunoblot based densitometric assay relative to control; format: cell-based; in short: as §1
NCI-H1650 = assay: Antiproliferative activity against human NCI-H1650 cells expressing FASN assessed as reduction in cell viability after 72 hrs by MTS assay; format: functional, cell-based; conditions: NCI-H1650, 72 h
In short: (§4)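 ATCC-sourced cells. H1299, H1650, H1703 and PC-9 were grown in RPMI 1640 with 10% FBS. A549 was grown in high-glucose DMEM with 10% FBS and 1 mM pyruvate. SAEC was grown in BEGM. Cells were seeded at 3 × 10^3 per well (H1650 3.5 × 10^3) and left to attach overnight. Serial dilutions from DMSO stocks were added, 0.1% DMSO final, for 72 h at 37 °C, 5% CO2. Medium was replaced, MTS added, and A490 read after 2 h. IC50 was taken from % viability versus log concentration, 3 experiments.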

NCI-H1703 [7] = assay: Antiproliferative activity against human NCI-H1703 cells expressing FASN assessed as reduction in cell viability after 72 hrs by MTS assay; format: functional, cell-based; conditions: NCI-H1703, 72 h; in short: as §4
[8] = Selectivity index, ratio of IC50 for human SAE cells lacking FASN expression to IC50 for human NCI-H1703 cells expressing FASN; in short: as §3
[9] = target: Fatty acid synthase (Homo sapiens) (UniProt P49327); assay: Inhibition of FASN in human NCI-H1703 cells expressing FASN assessed as disruption of AKT/FASN positive feedback loop by measuring decrease in FASN expression at 1 uM after 48 hrs by Western immunoblot based densitometric assay relative to control; format: cell-based; in short: as §1
[10] = target: Fatty acid synthase (Homo sapiens) (UniProt P49327); assay: Inhibition of FASN in human PC9 cells harboring FASN expression and EGFR delE746-A750 mutant assessed as disruption of AKT/FASN positive feedback loop by measuring reduction in AKT expression at 5 uM after 48 hrs by Western immunoblot based densitometric assay relative to control; format: cell-based; in short: as §1
[11] = Ratio of compound kinetic solubility to [1,1'-Biphenyl]-4,4'-diyl bis(3,4,5-trihydroxybenzoate)] kinetic solubility in universal buffer at pH 7.4 measured at 25 degC after 24 hrs by UV/Visible spectroscopic analysis; format: physicochemical; conditions: pH 7.4, 24 h
[12] = target: Fatty acid synthase (Homo sapiens) (UniProt P49327); assay: Inhibition of full length human FASN transfected in HeLa cell lysates at 10 uM using acetyl Co-A/malonyl Co-A as substrate preincubated with enzyme for 2 hrs followed by substrate addition measured after 10 mins in presence of NADPH by microplate reader analysis; format: subcellular; conditions: Lysate
In short: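 Human FASN was made by in vitro translation from a FASN plasmid. Lysate was diluted 3:7 in 100 mM potassium phosphate, pH 6.5, 1 mM EDTA. It was preincubated with compound (10 µM final) for 2 h at 37 °C. Buffer containing acetyl-CoA (55 µM) and NADPH (330 µM) was added, then the reaction was started with malonyl-CoA (500 µM stock). A340 was read at 0 and 10 min; triplicates.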

NCI-H1703 [13] = assay: Antiproliferative activity against human NCI-H1703 cells expressing FASN assessed as cell viability at 1 uM after 72 hrs in presence of exogenous lipid concentrate by MTS assay; format: functional, cell-based
In short: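 Cells were treated as in the MTS viability assay. After 6 h, chemically defined lipid concentrate was added to 2% v/v final. Incubation continued for a further 72 h, then viability was read by MTS at 490 nm. Cells were treated at 2 µM (PC-9) or 1 µM (H1703). Mean ± SD, n = 3, compared with compound alone.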

[14] = target: Fatty acid synthase (Homo sapiens) (UniProt P49327); assay: Inhibition of FASN in human NCI-H1703 cells expressing FASN assessed as disruption of AKT/FASN positive feedback loop by measuring ratio of phosphoAKT/AKT expression at 1 uM after 48 hrs in presence of exogenous lipid concentrate by Western immunoblot based densitometric assay relative to control; format: cell-based; in short: as §2
NCI-H1703 [15] = assay: Induction of apoptosis in human NCI-H1703 cells expressing FASN assessed as increase in late apoptotic cells at 5 uM after 72 hrs by Annexin-V FITC/PI staining-based flow cytometry; format: functional, cell-based

Sequence of Fatty acid synthase (Homo sapiens) (P49327 whole entry, looked up): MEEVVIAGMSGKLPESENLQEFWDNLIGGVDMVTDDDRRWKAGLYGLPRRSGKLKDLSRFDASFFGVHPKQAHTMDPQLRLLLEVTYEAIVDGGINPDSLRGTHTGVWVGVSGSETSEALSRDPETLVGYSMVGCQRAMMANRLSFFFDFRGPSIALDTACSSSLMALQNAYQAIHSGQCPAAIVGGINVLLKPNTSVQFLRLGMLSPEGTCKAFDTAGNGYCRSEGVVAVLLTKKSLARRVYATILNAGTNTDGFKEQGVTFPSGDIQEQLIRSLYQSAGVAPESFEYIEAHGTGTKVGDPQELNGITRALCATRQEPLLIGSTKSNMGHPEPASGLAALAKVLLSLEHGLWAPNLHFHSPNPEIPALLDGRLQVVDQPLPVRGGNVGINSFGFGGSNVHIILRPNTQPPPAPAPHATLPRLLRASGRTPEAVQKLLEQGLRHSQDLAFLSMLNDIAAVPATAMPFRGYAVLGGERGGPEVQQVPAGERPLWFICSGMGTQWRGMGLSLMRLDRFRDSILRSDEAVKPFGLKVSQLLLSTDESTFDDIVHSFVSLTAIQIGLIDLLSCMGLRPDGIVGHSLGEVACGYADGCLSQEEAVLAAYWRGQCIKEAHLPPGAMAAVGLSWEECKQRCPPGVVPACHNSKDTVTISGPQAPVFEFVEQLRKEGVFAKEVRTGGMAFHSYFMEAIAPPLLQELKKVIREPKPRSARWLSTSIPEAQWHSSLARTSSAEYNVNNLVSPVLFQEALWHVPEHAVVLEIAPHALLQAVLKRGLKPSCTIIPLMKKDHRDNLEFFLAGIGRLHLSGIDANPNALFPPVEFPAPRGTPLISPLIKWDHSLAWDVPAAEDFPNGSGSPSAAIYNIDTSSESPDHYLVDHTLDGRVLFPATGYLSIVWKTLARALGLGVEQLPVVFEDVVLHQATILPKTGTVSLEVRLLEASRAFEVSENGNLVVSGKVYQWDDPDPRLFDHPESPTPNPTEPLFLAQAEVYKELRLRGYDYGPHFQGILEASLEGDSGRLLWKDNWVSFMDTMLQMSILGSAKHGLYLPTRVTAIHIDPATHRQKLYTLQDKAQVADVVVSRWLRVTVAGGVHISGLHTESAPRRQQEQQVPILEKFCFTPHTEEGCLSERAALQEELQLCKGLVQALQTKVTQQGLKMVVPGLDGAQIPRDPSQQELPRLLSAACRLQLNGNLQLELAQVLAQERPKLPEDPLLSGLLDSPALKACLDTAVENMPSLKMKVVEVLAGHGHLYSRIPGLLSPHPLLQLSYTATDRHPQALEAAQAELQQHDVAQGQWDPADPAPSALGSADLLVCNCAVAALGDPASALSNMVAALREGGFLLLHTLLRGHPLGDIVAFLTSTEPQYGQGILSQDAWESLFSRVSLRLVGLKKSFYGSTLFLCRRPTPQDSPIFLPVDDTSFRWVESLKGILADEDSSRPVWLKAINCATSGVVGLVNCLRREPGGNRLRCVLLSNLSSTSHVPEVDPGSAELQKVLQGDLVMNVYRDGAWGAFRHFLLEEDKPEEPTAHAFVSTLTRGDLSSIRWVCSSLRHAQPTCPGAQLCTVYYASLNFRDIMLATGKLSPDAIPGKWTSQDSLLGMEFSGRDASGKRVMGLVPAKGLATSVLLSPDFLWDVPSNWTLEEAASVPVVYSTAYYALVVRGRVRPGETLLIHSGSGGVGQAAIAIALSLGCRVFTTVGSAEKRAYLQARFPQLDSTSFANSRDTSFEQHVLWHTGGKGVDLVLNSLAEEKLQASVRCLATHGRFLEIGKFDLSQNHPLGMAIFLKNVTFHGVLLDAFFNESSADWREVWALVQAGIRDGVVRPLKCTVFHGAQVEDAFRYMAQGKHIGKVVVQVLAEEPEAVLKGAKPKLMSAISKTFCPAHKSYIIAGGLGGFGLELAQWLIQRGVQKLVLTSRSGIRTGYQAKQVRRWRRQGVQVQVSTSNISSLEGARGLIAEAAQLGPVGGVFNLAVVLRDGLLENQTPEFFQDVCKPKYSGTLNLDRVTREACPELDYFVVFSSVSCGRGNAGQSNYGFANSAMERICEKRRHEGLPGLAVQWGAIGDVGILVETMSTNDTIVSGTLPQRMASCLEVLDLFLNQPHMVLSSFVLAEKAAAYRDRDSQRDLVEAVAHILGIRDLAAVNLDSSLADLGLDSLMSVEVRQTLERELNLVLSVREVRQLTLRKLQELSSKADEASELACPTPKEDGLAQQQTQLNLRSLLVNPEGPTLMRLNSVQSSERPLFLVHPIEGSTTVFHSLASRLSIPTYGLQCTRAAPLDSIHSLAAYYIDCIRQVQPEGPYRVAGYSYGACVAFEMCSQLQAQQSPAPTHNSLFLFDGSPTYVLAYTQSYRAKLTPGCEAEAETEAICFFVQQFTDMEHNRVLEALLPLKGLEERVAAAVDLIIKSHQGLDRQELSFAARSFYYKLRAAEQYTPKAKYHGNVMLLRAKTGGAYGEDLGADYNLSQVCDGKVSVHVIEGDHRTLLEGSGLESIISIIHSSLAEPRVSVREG

Structure (SMILES)	Activity (PC-9)	Ratio [1]	Ratio [2]	Ratio [3]	inhibition [4]	Ratio IC50 [5]	Ratio [6]	IC50 (NCI-H1650)	IC50 (NCI-H1703 [7])	Ratio IC50 [8]	Ratio [9]	Ratio [10]	Ratio [11]	inhibition [12]	inhibition (NCI-H1703 [13])	Ratio [14]	Activity (NCI-H1703 [15])
O=C(Oc1ccc(/C=C/c2ccc(OC(=O)c3cc(O)c(O)c(O)c3)cc2)cc1)c1cc(O)c(O)c(O)c1	Active	0.34	0.13	0.49	Dose-dependent effect	2.2	0.92	2500 nM	970 nM	5.2	0.11 to 0.24	0.18	6 to 15	Active	inactive	0.62	Active
O=C(Oc1ccc(/C=C/c2cccc(OC(=O)c3cc(O)c(O)c(O)c3)c2)cc1)c1cc(O)c(O)c(O)c1	Active	0.52	0.12	0.65	Dose-dependent effect	1.4	0.86	12700 nM	1280 nM	5.3	0.38 to 0.39	0.12	15	Active	inactive	0.61	Active
